Values after ≈ are worked out from the molar mass of the structure shown.
Columns and labels:
Pseudomonas aeruginosa = assay: Antimicrobial activity was determined against Pseudomonas aeruginosa ATCC 27853 cells; format: functional
Summary of the method: (§1)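 MICs (µg/mL) were determined by agar dilution/streak against S. aureus ATCC 13709, E. coli ATCC 9637, S. gallinarum ATCC 9184, K. pneumoniae ATCC 10031, M. smegmatis ATCC 607, P. aeruginosa ATCC 27853 and C. albicans ATCC 10231.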

Staphylococcus aureus = assay: Antimicrobial activity was determined against Staphylococcus aureus ATCC 13709; format: functional; summary of the method: as §1
CCRF-CEM [1] = assay: Cytotoxic activity against human lymphoblastic leukemia cell culture (CCRF-CEM); format: functional, cell-based
[2] = system: Mycolicibacterium smegmatis; assay: Antimicrobial activity was determined against Mycobacterium smegmatis ATCC 607; format: functional; summary of the method: as §1
Candida albicans = assay: Antimicrobial activity was determined against Candida albicans ATCC 10231; format: functional; summary of the method: as §1
Escherichia coli = assay: Antimicrobial activity was determined against Escherichia coli ATCC 9637; format: functional; summary of the method: as §1
Klebsiella pneumoniae = assay: Antimicrobial activity was determined against Klebsiella pneumoniae ATCC 10031; format: functional; summary of the method: as §1
[3] = system: Epidermoid carcinoma cell line; assay: Cytotoxic activity against human epidermoid carcinoma of the nasopharynx (9KB); format: functional, cell-based
Summary of the method: (§2)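 P388 (9PS, NCI-supplied line) and 9KB IC50s (µg/mL) followed NCI cell culture protocols. Samples were run in duplicate, and growth was compared with untreated controls. IC50 was extrapolated from a least-squares fit of the dose–response curve.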

L1210 [4] = assay: Cytotoxic activity against mouse lymphoblastic leukemia cell culture (L-1210); format: functional, cell-based
Summary of the method: (§3)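 10^4 B16 or L-1210 (ATCC 219) cells were seeded per well in DMEM with 5% bovine serum and grown 48 h at 37 °C under 5% CO2. Agents from 10 mg/mL stocks in 95% ethanol or DMSO were added as 2× medium, then 48 h more. L-1210 cells were dispersed by pipetting; B16 were detached with 0.01% trypsin/0.1% EDTA for 5 min at 37 °C. Cells were counted by hemocytometer or Coulter counter, and the dose halving the count versus untreated controls was read from the count–concentration plot.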

P388 [5] = assay: Cytotoxic activity against P388 mouse leukemia cell culture (9PS(P388)); format: functional, cell-based; summary of the method: as §2
[6] = system: Salmonella enterica subsp. enterica serovar Gallinarum; assay: Antimicrobial activity was determined against Salmonella gallinarum ATCC 9184; format: functional; summary of the method: as §1
B16 [7] = assay: Cytotoxic activity against mouse melanoma cell culture(B-16); format: functional, cell-based; summary of the method: as §3
B16 [8] = assay: Cytotoxicity against mouse melanoma cell culture(B-16); format: functional, cell-based; summary of the method: as §3
[9] = system: Epidermoid carcinoma cell line; assay: Cytotoxicity against human epidermoid carcinoma of the nasopharynx (9KB); format: functional, cell-based; summary of the method: as §2
P388 [10] = assay: Cytotoxicity against P388 mouse leukemia cell culture (9PS(P388)); format: functional, cell-based; summary of the method: as §2
CCRF-CEM [11] = assay: Cytotoxicity against human lymphoblastic leukemia cell culture (CCRF-CEM); format: functional, cell-based
L1210 [12] = assay: Cytotoxicity against mouse lymphoblastic leukemia cell culture (L-1210); format: functional, cell-based; summary of the method: as §3

Row | SMILES | MIC (Pseudomonas aeruginosa) [µg/mL] | MIC (Staphylococcus aureus) [µg/mL] | MIC [2] [µg/mL] | MIC (Candida albicans) [µg/mL] | MIC (Escherichia coli) [µg/mL] | MIC (Klebsiella pneumoniae) [µg/mL] | MIC [6] [µg/mL] | IC50 (CCRF-CEM [1]) [µg/mL] | IC50 [3] [µg/mL] | IC50 (L1210 [4]) [µg/mL] | IC50 (P388 [5]) [µg/mL] | IC50 (B16 [7]) [µg/mL] | IC50 (B16 [8]) [µg/mL] | IC50 [9] [µg/mL] | IC50 (P388 [10]) [µg/mL] | IC50 (CCRF-CEM [11]) [µg/mL] | IC50 (L1210 [12]) [µg/mL]
1 | COC(=O)c1nc(C(C)=O)c2[nH]c3ccccc3c2c1C | > 50 | > 50 | > 50 | > 50 | > 50 | > 50 | > 50 |  |  | > 25 |  | > 25 |  |  |  |  | 
2 | COC(=O)c1nc(-c2ccc3c(n2)C(=O)C(=N)C(OC)=C3O)c(N)c(-c2ccc(OC)c(OC)c2O)c1C | > 100 | > 100 | > 100 | > 100 | > 100 | > 100 | > 100 |  |  |  |  |  | 1.5 (≈ 2.88 µM) | 0.53 (≈ 1.02 µM) | 0.26 (≈ 0.5 µM) | 0.017 (≈ 0.0327 µM) | 3.1 (≈ 5.96 µM)
3 | NC1=CC(=O)c2ccc(-c3cc(C(=O)O)ccc3N)nc2C1=O | > 50 | > 50 | > 50 | > 50 | > 50 | > 50 | > 50 | 14.6 (≈ 47.2 µM) | > 10 | > 20 | 5 (≈ 16.2 µM) | > 20 |  |  |  |  | 
4 | COC(=O)c1[nH]c(-c2ccc3c(n2)C(=O)C(=N)C=C3O)c2nc3ccccc3c-2c1C |  |  |  |  |  |  |  |  |  |  |  |  | 3.1 (≈ 7.52 µM) |  |  |  | 2.2 (≈ 5.33 µM)
5 | COC1=C(N)C(=O)c2ncccc2C1=O | > 100 | 6.25 (≈ 30.6 µM) | 50 (≈ 245 µM) | 50 (≈ 245 µM) | > 50 | 50 (≈ 245 µM) | > 50 | 0.2 (≈ 0.98 µM) | 1.9 (≈ 9.31 µM) | 1 (≈ 4.9 µM) | 0.22 (≈ 1.08 µM) | 1.2 (≈ 5.88 µM) |  |  |  |  | 
6 | COC(=O)c1ccc(N)c(-c2ccc3c(n2)C(=O)C(=N)C=C3O)c1 | > 50 | > 50 | > 50 | > 50 | > 50 | > 50 | > 50 | 0.4 (≈ 1.24 µM) | 2.7 (≈ 8.35 µM) | 0.6 (≈ 1.86 µM) | 0.2 (≈ 0.619 µM) | 0.4 (≈ 1.24 µM) |  |  |  |  | 

More lines, main results first:

Row | MIC (Pseudomonas aeruginosa) [µg/mL] | MIC (Staphylococcus aureus) [µg/mL] | MIC [2] [µg/mL] | MIC (Candida albicans) [µg/mL] | MIC (Escherichia coli) [µg/mL] | MIC (Klebsiella pneumoniae) [µg/mL] | MIC [6] [µg/mL] | SMILES | IC50 (CCRF-CEM [1]) [µg/mL] | IC50 [3] [µg/mL] | IC50 (L1210 [4]) [µg/mL] | IC50 (P388 [5]) [µg/mL] | IC50 (B16 [7]) [µg/mL] | IC50 (B16 [8]) [µg/mL] | IC50 [9] [µg/mL] | IC50 (P388 [10]) [µg/mL] | IC50 (CCRF-CEM [11]) [µg/mL] | IC50 (L1210 [12]) [µg/mL]
7 | > 100 | 1.56 (≈ 5.55 µM) | 1.56 (≈ 5.55 µM) | 3.12 (≈ 11.1 µM) | > 100 | 25 (≈ 88.9 µM) | > 100 | COC1=C(N)C(=O)c2nc(-c3ccccn3)ccc2C1=O | 0.5 (≈ 1.78 µM) | 0.33 (≈ 1.17 µM) | 0.3 (≈ 1.07 µM) | 0.034 (≈ 0.121 µM) | 0.45 (≈ 1.6 µM) |  |  |  |  | 
8 | > 50 | > 50 | > 50 | > 50 | > 50 | > 50 | > 50 | COC(=O)c1[nH]c(C(=O)OC)c(C)c2c3ccccc3nc1-2 | 16.8 (≈ 56.3 µM) |  | > 25 |  | > 25 |  |  |  |  | 
9 | > 100 | 3.12 (≈ 12.4 µM) | 0.78 (≈ 3.1 µM) | 50 (≈ 199 µM) | > 100 | 100 (≈ 398 µM) | 100 (≈ 398 µM) | NC1=CC(=O)c2ccc(-c3ccccn3)nc2C1=O | 0.09 (≈ 0.358 µM) | 0.1 (≈ 0.398 µM) | 0.42 (≈ 1.67 µM) | 0.0023 (≈ 0.00915 µM) | 0.26 (≈ 1.03 µM) |  |  |  |  | 
10 | > 50 | > 50 | > 50 | > 50 | > 50 | > 50 | > 50 | COC(=O)c1nc(C(=O)OC)c(N)c(-c2ccc(OC)c(OC)c2O)c1C |  | > 10 | > 20 | > 10 | > 20 |  |  |  |  | 
11 | > 50 | > 50 | > 50 | > 50 | > 50 | > 50 | > 50 | NC1=CC(=O)c2ccc(-c3cccc(C(=O)O)n3)nc2C1=O |  |  |  |  |  | > 20 | > 10 | > 10 | 2.1 (≈ 7.11 µM) | > 20
12 | > 50 | 6.25 (≈ 20.2 µM) | 6.25 (≈ 20.2 µM) | > 50 | > 50 | 50 (≈ 162 µM) | > 50 | COC(=O)c1cccc(-c2ccc3c(n2)C(=O)C(=N)C=C3O)n1 | 0.1 (≈ 0.323 µM) | 0.17 (≈ 0.55 µM) | 0.4 (≈ 1.29 µM) | 3.9 (≈ 12.6 µM) | 0.9 (≈ 2.91 µM) |  |  |  |  | 
13 | > 100 | 12.5 (≈ 71.8 µM) | 12.5 (≈ 71.8 µM) | 50 (≈ 287 µM) | 50 (≈ 287 µM) | 50 (≈ 287 µM) | 50 (≈ 287 µM) | NC1=CC(=O)c2cccnc2C1=O | 0.3 (≈ 1.72 µM) | 0.74 (≈ 4.25 µM) |  | 0.19 (≈ 1.09 µM) | 0.4 (≈ 2.3 µM) |  |  |  |  | 
14 | 6.25 (≈ 12.3 µM) | < 0.1 | 1.56 (≈ 3.08 µM) | 12.5 (≈ 24.7 µM) | 6.25 (≈ 12.3 µM) | 0.1 (≈ 0.197 µM) | 1.56 (≈ 3.08 µM) | COC1=C(N)C(=O)c2nc(-c3nc(C(=O)O)c(C)c(-c4ccc(OC)c(OC)c4O)c3N)ccc2C1=O [STREPTONIGRIN] |  |  |  |  |  | 0.48 (≈ 0.948 µM) | 0.0025 (≈ 0.00494 µM) | 0.045 (≈ 0.0889 µM) | 0.00017 (≈ 0.000336 µM) | 0.61 (≈ 1.2 µM)

From ChEMBL document CHEMBL1123628, “Streptonigrin and lavendamycin partial structures. Probes for the minimum, potent pharmacophore of streptonigrin, lavendamycin, and synthetic quinoline-5,8-diones” (J Med Chem, 1987)
